Measurements as given in PubChem BioAssay.
Records with an inconclusive call do not appear.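 How the source made its calls, unless noted: active means inhibition over a set limit, the all-compound mean plus 3 SD, in both replicate runs; inconclusive means over that limit in just one replicate run; inactive means at or under that limit in both runs.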

Experiments:
[1] = OD615 S. cerevisiae growth inhibition, permissive medium, pilot counter-assay, permissive growth control for S. cerevisiae lifespan shortening project (AID 705;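 active means growth inhibition above 25% in both replicates, a cutoff set 3 SD above the mean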); conditions: OD615, 24 h, at 10 µM, active compounds read high
Procedure, shortened: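 System: engineered DeaD yeast; Medium: permissive raffinose/galactose medium; Compound dosing: 10 µM single dose, 0.25% DMSO; Incubation: 4 h cell pre-growth, 24 h exposure at 30 °C; Technique: OD at 615 nm; Evaluation: growth inhibition from lowered OD615 after 24 h.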

[2] = Restrictive medium S. cerevisiae growth inhibition, OD615, pilot screen of yeast lifespan reduction project, restrictive growth control (AID 706;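 active means growth inhibition above a set limit, 3 SD over mean compound inhibition, in both replicates, cut at about 43% in these data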;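 further: modified DeaD lifespan yeast strain shifted to restrictive glucose medium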); conditions: OD615, 48 h, at 10 µM, active compounds read high
Procedure, shortened: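 Material: modified S. cerevisiae; buffer or medium: CSMM-D glucose medium; doses: one concentration, 10 µM final, 0.25% DMSO; incubation: 48 h compound exposure at 30 °C; detection: optical density at 615 nm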

[3] = viability gain of MRP-1-high H69AR cells under doxorubicin, pilot screen, MRP-1 activator project, CellTiter-Glo, duplicate (AID 807;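 active means viability increase at or above a cutoff of the median across tested compounds plus 3 SD, cut at about 8.5% in these data, passing the limit was not always enough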;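 further: compound pretreatment 18-22 h then 72 h combined with doxorubicin; 0% = doxorubicin alone and 100% = vehicle without doxorubicin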); conditions: H69AR viability with doxorubicin, CellTiter-Glo luminescence; at 10 µM; active compounds read high
[4] = growth suppression of beta-catenin knockout HCT116, pilot screen, human colon tumor cells (AID 823;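 active means cell viability at or below a set limit in both duplicate runs, the limit being the all-compound median minus 4 SD, cut at about 23% in these data, passing the limit was not always enough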;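 further: 0% = wells killed by 20 µM Hyamine and 100% = untreated DMSO cell wells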); conditions: CellTiter-Glo, 60 h, at 10 µM, active compounds read low
[5] = growth suppression of PTEN-deleted HCT116, pilot screen, cell-based, HCT116 clonal line, CellTiter-Glo (AID 824;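 active means viability at or below 27.92% in each of two runs, the all-compound median minus 4 SD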;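 further: 0% = 20 µM Hyamine control and 100% = vehicle cell control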); conditions: 60 h, at 10 µM, active compounds read low
[6] = inhibitors of the yeast RAM network, pilot screen, dse1pr::URA3 reporter, 5-FOA selection (AID 869);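 further: 0% = DMSO wells with no growth and 100% = 10 µM 1-NA-PP1 with full growth; RAM network block rescues cells from 5-FOA so hits raise OD615 growth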; conditions: S. cerevisiae dse1pr::URA3 5-FOA growth, OD615, 2 d; at 10 µM; active compounds read high; strain carries analog-sensitive mutant Cbk1 kinase

CCOC(=O)C1=C(N)OC2=C(C(=O)CC(C)(C)C2)C1C1CCCCC1 (stereo not drawn)
inactive: growth inhibition [1] -13.2% | growth inhibition [2] -4.08% | viability increase [3] -1.22% | viability [4] 93.3% | viability [5] 92.9% | inhibition [6] 1.4%

CCN(CC)S(=O)(=O)c1cc(-c2nnc(-c3ccc(Br)cc3)o2)ccc1Cl
inactive: growth inhibition [1] -10.3% | growth inhibition [2] -14.6% | viability increase [3] 1.36% | viability [5] 41.7% | inhibition [6] 2.41%

CCOC(=O)c1ccccc1NC1c2ccccc2C(=O)N1c1ccc(C)cn1 (stereo not drawn)
inactive: growth inhibition [1] -11.3% | growth inhibition [2] 6.58% | viability increase [3] -2.23% | viability [4] 72.9% | viability [5] 79.6% | inhibition [6] 2.52%

CC(C)n1c(C(=O)OCC(=O)NCc2ccc3c(c2)OCO3)cc2sccc21
inactive: growth inhibition [1] -10.2% | growth inhibition [2] -12.8% | viability increase [3] -6.26% | viability [4] 53.4% | inhibition [6] 2.71%

Cc1ccc(CNC(=O)CS(=O)Cc2nc(-c3ccccc3C)oc2C)cc1 (stereo not drawn)
inactive: growth inhibition [1] -3.71% | growth inhibition [2] 1.06% | viability increase [3] 0.04% | viability [4] 90.3% | viability [5] 98.4% | inhibition [6] 1.06%
